The species entered for one experiment is Rattus norvegicus. Put plainly: in vitro Agonist activity (inhibition of growth hormone release) on cultured rat pituitary cells. The format is functional, cell-based. As to conditions: Pituitary gland cell. The gist of the method: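 Anterior pituitary cells from adult male rats were dispersed with trypsin/DNase and cultured 4–5 days at about 200 000 cells/well. GH in the medium was measured by double-antibody RIA.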

The target in experiment [1] is Somatostatin receptor type 1 (Homo sapiens, UniProt P30872). Put plainly: Binding affinity was determined on cloned human somatostatin receptor-1 (hsst1). The gist of the method:
(§1)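 Membranes from CHO-K1 cells stably transfected with human sst1, sst2 or sst4 (calcium phosphate, G418 selection), resuspended in 10 mM Tris-HCl. Filtered on GF/C; nonspecific binding measured with 1.0 μM SRIF. Kd from concentration-dependent displacement.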

The target in experiment [2] is Somatostatin receptor type 4 (Homo sapiens, UniProt P31391). Nature of the experiment: Binding affinity was determined on cloned human somatostatin receptor-1 (hsst4). The gist of the method:
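Membranes from CHO-K1 cells stably transfected with human sst1, sst2 or sst4 (calcium phosphate, G418 selection), resuspended in 10 mM Tris-HCl. Incubated 30 min at 37 °C with 0.05 nM [125I]Tyr11-SRIF (sst1, sst4) or [125I]MK-678 (sst2) in HEPES pH 7.4 with BSA, MgCl2 and protease inhibitors. Filtered on GF/C; nonspecific binding measured with 1.0 μM SRIF. Kd from concentration-dependent displacement.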

Experiment [3] addresses Somatostatin receptor type 5 (Homo sapiens, UniProt P35346). Nature of the experiment: Binding affinity was determined on cloned human somatostatin receptor-1 (hsst5).
The target in experiment [4] is Somatostatin receptor type 2 (Homo sapiens, UniProt P30874). Put plainly: Binding affinity was determined on cloned human somatostatin receptor-1 (hsst2). The gist of the method: as §1
Sequence of Somatostatin receptor type 2 (P30874 whole entry): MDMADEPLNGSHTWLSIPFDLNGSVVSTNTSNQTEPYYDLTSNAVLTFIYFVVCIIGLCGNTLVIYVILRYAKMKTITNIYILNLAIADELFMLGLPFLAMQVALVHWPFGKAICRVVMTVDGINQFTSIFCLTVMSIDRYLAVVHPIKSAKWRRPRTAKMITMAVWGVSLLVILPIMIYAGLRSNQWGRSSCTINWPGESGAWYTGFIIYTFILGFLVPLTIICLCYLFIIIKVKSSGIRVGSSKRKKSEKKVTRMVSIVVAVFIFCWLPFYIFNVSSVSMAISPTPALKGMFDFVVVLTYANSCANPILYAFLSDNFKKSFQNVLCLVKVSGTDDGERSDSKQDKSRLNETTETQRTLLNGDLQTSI
Experiment [5] concerns the target Somatostatin receptor type 3 (Homo sapiens, UniProt P32745). Nature of the experiment: Binding affinity was determined on cloned human somatostatin receptor-1 (hsst3).

Where a SMILES comes first, the peptide text is derived from it. Bridges are numbered along the chain shown (N, C = ends). [ ]: non-standard residue; d: D form. NMeY = CN[C@@H](Cc1ccc(O)cc1)C(=O)O; NMeT = CN[C@H](C(=O)O)[C@@H](C)O; NMeK = CN[C@@H](CCCCN)C(=O)O; NMeC = CN[C@@H](CS)C(=O)O

The IC50 is the concentration at which inhibition is half-maximal. A low value points to greater potency in that assay. Usually Kd stands for the concentration at which binding is half-saturated.

Sequence of Somatostatin receptor type 4 (P31391 whole entry): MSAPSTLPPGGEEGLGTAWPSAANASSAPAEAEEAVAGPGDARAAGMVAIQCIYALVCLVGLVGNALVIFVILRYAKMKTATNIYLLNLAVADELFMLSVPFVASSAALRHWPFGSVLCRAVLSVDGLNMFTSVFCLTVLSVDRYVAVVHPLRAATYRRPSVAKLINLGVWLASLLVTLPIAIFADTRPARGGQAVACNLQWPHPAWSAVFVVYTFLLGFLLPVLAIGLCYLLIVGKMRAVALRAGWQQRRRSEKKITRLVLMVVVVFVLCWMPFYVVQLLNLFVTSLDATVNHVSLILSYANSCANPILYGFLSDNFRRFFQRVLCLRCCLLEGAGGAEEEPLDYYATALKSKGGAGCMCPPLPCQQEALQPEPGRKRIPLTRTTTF
Sequence of Somatostatin receptor type 1 (P30872 whole entry): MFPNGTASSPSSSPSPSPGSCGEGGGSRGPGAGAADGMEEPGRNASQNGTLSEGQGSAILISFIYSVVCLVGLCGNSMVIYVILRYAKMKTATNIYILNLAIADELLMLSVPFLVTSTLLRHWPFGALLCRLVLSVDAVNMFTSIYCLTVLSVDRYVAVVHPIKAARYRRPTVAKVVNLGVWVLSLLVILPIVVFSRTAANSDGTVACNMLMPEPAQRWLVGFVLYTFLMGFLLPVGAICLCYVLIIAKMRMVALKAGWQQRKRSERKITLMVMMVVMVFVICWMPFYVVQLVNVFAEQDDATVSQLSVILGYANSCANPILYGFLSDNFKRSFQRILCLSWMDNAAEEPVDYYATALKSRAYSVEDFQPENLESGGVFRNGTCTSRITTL
Sequence of Somatostatin receptor type 3 (P32745 whole entry): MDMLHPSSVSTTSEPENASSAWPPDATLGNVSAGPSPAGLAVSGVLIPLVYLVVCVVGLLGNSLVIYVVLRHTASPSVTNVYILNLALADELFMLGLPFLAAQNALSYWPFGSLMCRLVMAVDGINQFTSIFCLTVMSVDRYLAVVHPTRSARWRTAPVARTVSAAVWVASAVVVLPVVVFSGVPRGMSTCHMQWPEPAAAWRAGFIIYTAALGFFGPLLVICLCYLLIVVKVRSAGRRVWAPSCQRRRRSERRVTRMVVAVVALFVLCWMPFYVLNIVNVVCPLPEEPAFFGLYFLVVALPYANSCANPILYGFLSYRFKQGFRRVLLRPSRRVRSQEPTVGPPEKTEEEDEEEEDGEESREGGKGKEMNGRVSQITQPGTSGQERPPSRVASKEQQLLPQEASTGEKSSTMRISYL
Sequence of Somatostatin receptor type 5 (P35346 whole entry): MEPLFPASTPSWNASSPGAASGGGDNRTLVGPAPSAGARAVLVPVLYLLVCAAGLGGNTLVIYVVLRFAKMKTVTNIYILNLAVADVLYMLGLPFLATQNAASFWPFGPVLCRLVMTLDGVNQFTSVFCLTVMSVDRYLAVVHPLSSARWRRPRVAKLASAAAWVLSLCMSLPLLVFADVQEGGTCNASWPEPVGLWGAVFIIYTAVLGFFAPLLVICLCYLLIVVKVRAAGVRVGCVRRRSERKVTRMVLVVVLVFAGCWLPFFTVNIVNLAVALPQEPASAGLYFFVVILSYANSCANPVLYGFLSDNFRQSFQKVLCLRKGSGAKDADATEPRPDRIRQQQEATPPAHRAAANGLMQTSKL

In turn, `C[C@@H](O)[C@@H]1NC(=O)[C@H](CCCCN)NC(=O)[C@@H](Cc2c[nH]c3ccccc23)NC(=O)[C@H](Cc2ccccc2)NC(=O)[C@@H](NC(=O)[C@H](N)Cc2ccccc2)CSSC[C@@H](C(=O)N(C)[C@H](C(N)=O)[C@@H](C)O)NC1=O` registered a half-maximal inhibitory concentration (IC50) in the experiment listed under Rattus norvegicus of 28.8 nM.

In the experiment listed under Rattus norvegicus, `C[C@@H](O)[C@H](NC(=O)[C@@H]1CSSC[C@H](N(C)C(=O)[C@H](N)Cc2ccccc2)C(=O)N[C@@H](Cc2ccccc2)C(=O)N[C@H](Cc2c[nH]c3ccccc23)C(=O)N[C@@H](CCCCN)C(=O)N[C@@H]([C@@H](C)O)C(=O)N1)C(N)=O` displayed a concentration for half-maximal inhibition (IC50) of 0.36 nM.

For the molecule `CN[C@H](Cc1ccccc1)C(=O)N[C@H]1CSSC[C@@H](C(=O)N[C@H](C(N)=O)[C@@H](C)O)NC(=O)[C@H]([C@@H](C)O)NC(=O)[C@H](CCCCN)NC(=O)[C@@H](Cc2c[nH]c3ccccc23)NC(=O)[C@H](Cc2ccccc2)NC1=O`, the Kd is 316 nM in experiment [1]; more than 1000 nM in experiment [2]; 4.89 nM in experiment [3]; 1.03 nM in experiment [4]; 17.9 nM in experiment [5].

With `C[C@@H](O)[C@H](NC(=O)[C@@H]1CSSC[C@H](NC(=O)[C@H](N)Cc2ccccc2)C(=O)N[C@@H](Cc2ccccc2)C(=O)N[C@H](Cc2c[nH]c3ccccc23)C(=O)N[C@@H](CCCCN)C(=O)N[C@@H]([C@@H](C)O)C(=O)N1)C(N)=O`, the IC50 in the experiment listed under Rattus norvegicus was determined as 0.16 nM.

As for `C[C@@H](O)[C@H](NC(=O)[C@@H]1CSSC[C@H](NC(=O)[C@@H](N)Cc2ccc(O)cc2)C(=O)N[C@@H](Cc2ccccc2)C(=O)N[C@H](Cc2c[nH]c3ccccc23)C(=O)N[C@@H](CCCCN)C(=O)N[C@@H]([C@@H](C)O)C(=O)N1)C(N)=O` (H-YCF[dW]KTCT-NH2; disulfide 2-7), in the experiment listed under Rattus norvegicus, the IC50 was 1.11 nM.

In experiment [4], `C[C@@H](O)[C@H](NC(=O)[C@@H]1CSSC[C@H](NC(=O)[C@@H](N)Cc2ccc(O)cc2)C(=O)N[C@@H](Cc2ccccc2)C(=O)N[C@H](Cc2c[nH]c3ccccc23)C(=O)N[C@@H](CCCCN)C(=O)N[C@@H]([C@@H](C)O)C(=O)N1C)C(N)=O` (H-YCF[dW]KT[NMeC]T-NH2; disulfide 2-7) gave an equilibrium dissociation constant (Kd) of 56.2 nM.

Molecule `C[C@@H](O)[C@H](NC(=O)[C@@H]1CSSC[C@H](NC(=O)[C@@H](N)Cc2ccc(O)cc2)C(=O)N[C@@H](Cc2ccccc2)C(=O)N[C@H](Cc2c[nH]c3ccccc23)C(=O)N[C@@H](CCCCN)C(=O)N(C)[C@@H]([C@@H](C)O)C(=O)N1)C(N)=O` (H-YCF[dW]K[NMeT]CT-NH2; disulfide 2-7) showed a Kd in experiment [2] of 1000 nM.

In the experiment filed under Rattus norvegicus, `C[C@@H](O)[C@H](NC(=O)[C@@H]1CSSC[C@H](NC(=O)[C@@H](N)Cc2ccc(O)cc2)C(=O)N[C@@H](Cc2ccccc2)C(=O)N[C@H](Cc2c[nH]c3ccccc23)C(=O)N(C)[C@@H](CCCCN)C(=O)N[C@@H]([C@@H](C)O)C(=O)N1)C(N)=O` (H-YCF[dW][NMeK]TCT-NH2; disulfide 2-7) registered an IC50 of 27.4 nM.

Take `CN[C@@H](Cc1ccc(O)cc1)C(=O)N[C@H]1CSSC[C@@H](C(=O)N[C@H](C(N)=O)[C@@H](C)O)NC(=O)[C@H]([C@@H](C)O)NC(=O)[C@H](CCCCN)NC(=O)[C@@H](Cc2c[nH]c3ccccc23)NC(=O)[C@H](Cc2ccccc2)NC1=O` (H-[NMeY]CF[dW]KTCT-NH2; disulfide 2-7): the Kd in experiment [1] was 811 nM; in experiment [4], 9.74 nM.

(Values after ChEMBL document CHEMBL1134652, “N-Methyl scan of somatostatin octapeptide agonists produces interesting effects on receptor subtype specificity” (J Med Chem, 2001).)
